Reference: ChEMBL document CHEMBL1126582, “Symmetry-based inhibitors of HIV protease. Structure-activity studies of acylated 2,4-diamino-1,5-diphenyl-3-hydroxypentane and 2,5-diamino-1,6-diphenylhexane-3,4-diol” (J Med Chem, 1993)
pEC50, pIC50: −log10 of the molar value. ≈ marks a conversion by molar mass, not a printed value.

What was measured:
[1] = target: Human immunodeficiency virus type 1 protease (Human immunodeficiency virus 1, UniProt Q72874); assay: Inhibition of purified recombinant HIV-1 protease in a fluorogenic assay
Outline: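 Purified recombinant HIV-1 protease, with cleavage of the fluorogenic substrate DABCYL-[…]-Pro-Ile-Val-Gln-EDANS as read-out. Value is the inhibitor concentration giving 50% inhibition of protease activity.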

[2] = In vitro for cytotoxicity in MT-4 lymphocytes in the absence of HIV infection; format: cell-based, MT4; conditions: human
Outline: (§1)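 Uninfected MT-4 lymphocytes were cultured with compound. CC50 is the concentration at which 50% of cells remain viable.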

[3] = tested on: Human immunodeficiency virus 1; assay: Compound was tested in vitro for inhibition of cytopathic effect of HIV-1 3B in MT-4 lymphocytes; format: functional, organism-based
Outline: (§2)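 MT-4 lymphocytes were infected with HIV-1 3B at an MOI of either 0.001 or 0.032 tissue culture infective dose per cell. EC50 is the concentration preventing 50% of viral cytopathic effect, from a single triplicate assay. No effect means no activity up to 100 μM or up to the cytotoxic concentration.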

[4] = Estimated solubility (buffer pH 7.4); format: ADME; conditions: read-out: S
Outline: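 Solubility was estimated in pH 7.4 phosphate buffer.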

MT4 [5] = assay: Compound was tested in vitro for inhibition of cytopathic effect of HIV-1 3B in MT-4 lymphocytes; No effect; format: functional, cell-based, Homo sapiens; outline: as §2
[6] = tested on: Human immunodeficiency virus 1; assay: In vitro for inhibition of cytopathic effect of HIV-1 3B in MT-4 lymphocytes.; format: functional, organism-based; outline: as §2
MT4 [7] = assay: In vitro for cytotoxicity in MT-4 lymphocytes in the absence of HIV infection.; format: functional; conditions: Homo sapiens; outline: as §1

Row | Structure (SMILES) | pIC50 [1] | CC50 [2] | pEC50 [3] | solubility [4] | EC50 (MT4 [5]) | pEC50 [6] | CC50 (MT4 [7])
1 | CC(C)[C@H](NC(=O)N(C)Cc1csc(N)n1)C(=O)N[C@@H](Cc1ccccc1)[C@@H](O)[C@H](O)[C@H](Cc1ccccc1)NC(=O)[C@H](NC(=O)N(C)Cc1csc(N)n1)C(C)C | > 9.00 | > 100 µM | 5.64 | 184 µg/mL (≈ 220 µM) | – | – | –
2 | CC(C)[C@H](NC(=O)OCCN1CCOCC1)C(=O)N[C@@H](Cc1ccccc1)[C@@H](O)[C@H](Cc1ccccc1)NC(=O)[C@H](NC(=O)OCc1ccccc1)C(C)C | 8.05 | > 100 µM | 5.16 | 6.8 µg/mL (≈ 8.95 µM) | – | – | –
3 | CC(C)[C@H](NS(=O)(=O)CCc1ccncc1)C(=O)N[C@@H](Cc1ccccc1)[C@@H](O)[C@H](O)[C@H](Cc1ccccc1)NC(=O)[C@H](NS(=O)(=O)CCc1ccncc1)C(C)C | 7.62 | > 100 µM | 4.80 | 32 µg/mL (≈ 38.2 µM) | – | – | –
4 | CC(C)[C@H](NC(=O)N1CCOCC1)C(=O)N[C@@H](Cc1ccccc1)[C@H](O)[C@H](O)[C@H](Cc1ccccc1)NC(=O)[C@H](NC(=O)N1CCOCC1)C(C)C | 7.37 | > 100 µM | 4.06 | – | – | – | –
5 | CC(C)[C@H](NC(=O)CCc1ccccn1)C(=O)N[C@@H](Cc1ccccc1)C(O)[C@H](Cc1ccccc1)NC(=O)[C@H](NC(=O)CCc1ccccn1)C(C)C (stereo partly specified) | 7.92 | > 100 µM | 5.66 | – | – | – | –
6 | CC(C)[C@H](NS(=O)(=O)CCc1ccccn1)C(=O)N[C@@H](Cc1ccccc1)[C@@H](O)[C@H](O)[C@H](Cc1ccccc1)NC(=O)[C@H](NS(=O)(=O)CCc1ccccn1)C(C)C | > 9.00 | > 100 µM | 5.82 | – | – | – | –
7 | CC(C)[C@H](NS(=O)(=O)CCc1ccccn1)C(=O)N[C@@H](Cc1ccccc1)[C@H](O)[C@H](O)[C@H](Cc1ccccc1)NC(=O)[C@H](NS(=O)(=O)CCc1ccccn1)C(C)C | 8.80 | > 100 µM | 5.74 | 0.047 µg/mL (≈ 0.0561 µM) | – | – | –
8 | CC(C)[C@H](NC(=O)N1CCN(c2ccccc2)CC1)C(=O)N[C@@H](Cc1ccccc1)[C@@H](O)[C@@H](O)[C@H](Cc1ccccc1)NC(=O)[C@H](NC(=O)N1CCN(c2ccccc2)CC1)C(C)C | 8.85 | 18 µM | 5.77 | 1 µg/mL (≈ 1.14 µM) | – | – | –
9 | CC(C)[C@H](NS(=O)(=O)CCc1ccccn1)C(=O)N[C@@H](Cc1ccccc1)[C@@H](O)[C@@H](O)[C@H](Cc1ccccc1)NC(=O)[C@H](NS(=O)(=O)CCc1ccccn1)C(C)C | > 9.00 | > 100 µM | 5.70 | 26 µg/mL (≈ 31.1 µM) | – | – | –
10 | CC(C)[C@H](NC(=O)N(C)Cc1cscn1)C(=O)N[C@@H](Cc1ccccc1)[C@H](O)[C@@H](O)[C@H](Cc1ccccc1)NC(=O)[C@H](NC(=O)N(C)Cc1csc(N)n1)C(C)C | > 9.00 | > 100 µM | 5.82 | 331 µg/mL (≈ 403 µM) | – | – | –
11 | CC(C)[C@H](NC(=O)OCc1ccncc1)C(=O)N[C@@H](Cc1ccccc1)[C@@H](O)[C@H](Cc1ccccc1)NC(=O)[C@H](NC(=O)OCc1ccccc1)C(C)C | 8.15 | > 100 µM | 5.00 | 0.8 µg/mL (≈ 1.08 µM) | – | – | –
12 | CC(C)[C@H](NC(=O)N1CCN(Cc2ccccc2)CC1)C(=O)N[C@@H](Cc1ccccc1)[C@H](O)[C@H](O)[C@H](Cc1ccccc1)NC(=O)[C@H](NC(=O)N1CCN(Cc2ccccc2)CC1)C(C)C | 8.05 | > 100 µM | 5.03 | 1.7 µg/mL (≈ 1.88 µM) | – | – | –
13 | CC(C)[C@H](NC(=O)OCC1CCCN(C)C1)C(=O)N[C@@H](Cc1ccccc1)[C@@H](O)[C@H](Cc1ccccc1)NC(=O)[C@H](NC(=O)OCc1ccccc1)C(C)C (stereo partly specified) | 7.89 | 17 µM | – | 31 µg/mL (≈ 40.9 µM) | Not Active | – | –
14 | CC(C)[C@H](NC(=O)N(C)Cc1nccs1)C(=O)N[C@@H](Cc1ccccc1)[C@H](O)[C@@H](O)[C@H](Cc1ccccc1)NC(=O)[C@H](NC(=O)N(C)Cc1csc(N)n1)C(C)C | > 9.00 | > 100 µM | 5.80 | 196 µg/mL (≈ 238 µM) | – | – | –
15 | CC(C)[C@H](NS(=O)(=O)CCc1ccncc1)C(=O)N[C@@H](Cc1ccccc1)[C@@H](O)[C@@H](O)[C@H](Cc1ccccc1)NC(=O)[C@H](NS(=O)(=O)CCc1ccncc1)C(C)C | 8.24 | > 100 µM | 4.77 | 5.6 µg/mL (≈ 6.69 µM) | – | – | –
16 | CC(C)[C@H](NC(=O)CCc1cccnc1)C(=O)N[C@@H](Cc1ccccc1)[C@@H](O)[C@@H](O)[C@H](Cc1ccccc1)NC(=O)[C@H](NC(=O)CCc1cccnc1)C(C)C | 8.82 | > 100 µM | 5.02 | – | – | – | –
17 | CC(C)[C@H](NC(=O)OCCN1CCCC1)C(=O)N[C@@H](Cc1ccccc1)[C@@H](O)[C@H](Cc1ccccc1)NC(=O)[C@H](NC(=O)OCc1ccccc1)C(C)C | 7.85 | 21 µM | – | 19 µg/mL (≈ 25.5 µM) | Not Active | – | –
18 | CC(C)[C@H](NS(=O)(=O)N(C)Cc1ccccn1)C(=O)N[C@@H](Cc1ccccc1)[C@@H](O)[C@@H](O)[C@H](Cc1ccccc1)NC(=O)[C@H](NS(=O)(=O)N(C)Cc1ccccn1)C(C)C | 6.62 | 52 µM | – | 23 µg/mL (≈ 26.5 µM) | Not Active | – | –
19 | CC(C)[C@H](NC(=O)C1Cc2ccccc2CN1)C(=O)N[C@@H](Cc1ccccc1)C(O)[C@H](Cc1ccccc1)NC(=O)[C@H](NC(=O)C1Cc2ccccc2CN1)C(C)C (stereo partly specified) | 8.15 | 6.4 µM | – | – | Not Active | – | –
20 | CC(C)[C@H](NC(=O)CCc1cccnc1)C(=O)N[C@@H](Cc1ccccc1)C(O)[C@H](Cc1ccccc1)NC(=O)[C@H](NC(=O)CCc1cccnc1)C(C)C (stereo partly specified) | 7.66 | 55 µM | 5.00 | – | – | – | –
21 | CC(C)[C@H](NC(=O)OCCN1CCOCC1)C(=O)N[C@@H](Cc1ccccc1)[C@@H](O)[C@@H](O)[C@H](Cc1ccccc1)NC(=O)[C@H](NC(=O)OCCN1CCOCC1)C(C)C | 7.70 | > 100 µM | 4.85 | 132 µg/mL (≈ 162 µM) | – | – | –
22 | CC(C)[C@H](NS(=O)(=O)N(C)Cc1ccccn1)C(=O)N[C@@H](Cc1ccccc1)[C@@H](O)[C@H](O)[C@H](Cc1ccccc1)NC(=O)[C@H](NS(=O)(=O)N(C)Cc1ccccn1)C(C)C | 7.15 | 56 µM | – | 30 µg/mL (≈ 34.6 µM) | Not Active | – | –
23 | CC(C)[C@H](NC(=O)OCc1ccccc1)C(=O)N[C@@H](Cc1ccccc1)[C@@H](O)[C@@H](O)[C@H](Cc1ccccc1)NC(=O)[C@H](NC(=O)OCc1ccccc1)C(C)C | > 9.00 | – | – | < 0.03 µg/mL | – | 6.96 | > 100 µM
24 | CC(C)[C@H](NC(=O)NCc1ccccn1)C(=O)N[C@@H](Cc1ccccc1)C(O)[C@H](Cc1ccccc1)NC(=O)[C@H](NC(=O)NCc1ccccn1)C(C)C (stereo partly specified) | 8.00 | – | – | 53 µg/mL (≈ 71.9 µM) | – | 5.21 | > 100 µM
25 | CC(C)[C@H](NC(=O)N(C)CCc1ccccn1)C(=O)N[C@@H](Cc1ccccc1)[C@@H](O)[C@H](O)[C@H](Cc1ccccc1)NC(=O)[C@H](NC(=O)N(C)CCc1ccccn1)C(C)C | 8.28 | – | – | 66 µg/mL (≈ 80.2 µM) | – | 5.38 | 61 µM
26 | CC(C)[C@H](NC(=O)N(C)Cc1nccs1)C(=O)N[C@@H](Cc1ccccc1)[C@@H](O)[C@@H](O)[C@H](Cc1ccccc1)NC(=O)[C@H](NC(=O)N(C)Cc1nccs1)C(C)C | 9.00 | – | – | 137 µg/mL (≈ 170 µM) | – | 5.77 | > 100 µM
27 | CC(C)[C@H](NS(=O)(=O)CCc1ccncc1)C(=O)N[C@@H](Cc1ccccc1)[C@H](O)[C@H](O)[C@H](Cc1ccccc1)NC(=O)[C@H](NS(=O)(=O)CCc1ccncc1)C(C)C | 7.89 | > 100 µM | 4.72 | 55 µg/mL (≈ 65.7 µM) | – | – | –
28 | CC(C)[C@H](NC(=O)N1CCN(Cc2ccccc2)CC1)C(=O)N[C@@H](Cc1ccccc1)[C@@H](O)[C@@H](O)[C@H](Cc1ccccc1)NC(=O)[C@H](NC(=O)N1CCN(Cc2ccccc2)CC1)C(C)C | 8.11 | 17 µM | 5.37 | 9 µg/mL (≈ 9.96 µM) | – | – | –
